Like-named read-outs stand apart in the source and are kept apart here. Numbered stars: 1 amine (or outer) side, 2 acyl side, 3 side chain; on linkers, the order of the positions; unused ones are H or OH. Bridge positions count the residues as written; N and C are the ends. Square brackets hold non-standard residues; d marks the D form. Peptide text beside a SMILES is read from it. I, II: the chains in the order shown. Actinocin(9to1) = Cc1c2oc3c(C)ccc(C(=O)[*:1])c3nc-2c(C(=O)[*:2])c(N)c1=O; NMeV = CN[C@H](C(=O)O)C(C)C; Sar = CNCC(=O)O

The format of data set [1] is in vivo, human. In short, it runs like this: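 Five 2.5 mL catheter samples (three-draw-flush) taken on one of two random schedules, 5 min to 48-168 h post-infusion. Sodium-heparin plasma was separated within 6 h and frozen. LC-MS/MS, LLOQ 0.5 ng/mL. Noncompartmental: k_z from the last 3 points; AUC by linear trapezoid plus Clast/k_z; CL = dose/AUC∞; Vz = dose/(k_z·AUC∞). Episodes were compared by paired two-sided t-test on log-transformed differences.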

Data set [2] deals with patients <17 years old. In words: Vincristine target toxicity. Format: in vivo, human. To be noted: greater than baseline; weekly for one month and monthly for 6 months from sampling. The essentials: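 Vincristine-treated patients in four age cohorts were graded for neuropathy by CTC v3 (before 10/1/10) or CTCAE 4.03. Assessed weekly for one month, then monthly for 6 months from PK sampling. Only new-onset events or grade increases over baseline after sampling counted. Incidence was related to PK parameters and demographics by univariate logistic regression, then backward-selection multivariate regression.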

In data set [3] the test system is patients <17 years old. The data set is described as follows: Actinomycin-D target toxicities. The format is in vivo, human. The note with it: during the study. The essentials:
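Actinomycin-D given to patients in four age cohorts (<1, 1 to <3, 3 to <12, 12 to <17 years). Grade 3 ALT, AST, GGT elevation, sinusoidal obstructive syndrome, and grade 3 neutrophil or platelet decrease were reported weekly for 21 days after PK sampling. Only new-onset events or grade increases over baseline counted. Each toxicity was related to PK and demographics by univariate logistic regression, then backward-selection multivariate regression.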

The mark [4] stands for this setting: patients (n = 17) with two episodes of sampling, ratio (95% CI), P=0.05.

Compound `CC[C@]1(O)C[C@H]2CN(CCc3c([nH]c4ccccc34)[C@@](C(=O)OC)(c3cc4c(cc3OC)N(C=O)[C@H]3[C@@](O)(C(=O)OC)[C@H](OC(C)=O)[C@]5(CC)C=CCN6CC[C@]43[C@@H]65)C2)C1` [Vincristine] had a Clearance in data set [1] (all ages, n=132 patients, median, CV 67%) of 17.2 L/hr/m^2. In addition, in data set [1] (all ages, n=132 patients, median, CV 73%), the half-life – broadly, the time in which the quantity being followed falls by half – stood at 14.6 h. The area under the curve (AUC) (in general, concentration integrated over time) in data set [1] (all ages, n=132 patients, median, CV 98%) was 78 ng·h/mL. In addition, the “clearance, ratio between two sampling episodes” value in data set [1] (patients (n = 17) with two episodes of sampling, ratio (95% CI), P=0.04) is listed as 1.54 (1.03,2.31). In data set [1] (setting [4]), the “CL/BSA, ratio between two sampling episodes” value is given as 1.50 (0.99–2.25) and the “Vz/BSA, ratio between two sampling episodes” value is 1.56 (0.99–2.46). Also, in the data set on patients <17 years old [2], the “patients with grade 3 peripheral motor neuropathy” value was “four” and the “patients with grade 3 peripheral sensory neuropathy” value was “four”.
As for `Cc1c2oc3c(C)ccc(C(=O)N[C@@H]4C(=O)N[C@H](C(C)C)C(=O)N5CCC[C@H]5C(=O)N(C)CC(=O)N(C)[C@@H](C(C)C)C(=O)O[C@@H]4C)c3nc-2c(C(=O)N[C@@H]2C(=O)N[C@H](C(C)C)C(=O)N3CCC[C@H]3C(=O)N(C)CC(=O)N(C)[C@@H](C(C)C)C(=O)O[C@@H]2C)c(N)c1=O` [Actinomycin-D] (I: T[dV]P[Sar][NMeV] / II: T[dV]P[Sar][NMeV]; ester I:1-I:C, II:1-II:C; linker I:N-II:N via Actinocin(9to1)), the half-life in data set [1] (all ages, n=52 patients, median, CV 60%) was determined as 25 h. In data set [1] (all ages, n=52 patients, median, CV 90%), this compound came in with a Clearance of 4.6 L/hr/m^2. Further, in data set [1] (children <1 year vs oldest groups, consistent with the difference in dose), the “median AUC of the youngest group, lower than the oldest groups” value is on record as “approximately 50%”. Further, in the data set on patients <17 years old [3], the sinusoidal obstructive syndrome result is “No participant experienced sinusoidal obstructive syndrome”.

The record behind these values is article PMC8653953 (Cancer chemotherapy and pharmacology, 2021).
